Measured values from different studies.
Compare with care: the assays were run in different laboratories.
MMP1: Interstitial collagenase (MMP1, Homo sapiens, UniProt P03956)
SLC5A7: High affinity choline transporter 1 (SLC5A7, Homo sapiens, UniProt Q9GZV3)
CASP9: Caspase-9 (CASP9, Homo sapiens, UniProt P55211)
EEF2K: Eukaryotic elongation factor 2 kinase (EEF2K, Homo sapiens, UniProt O00418)

With `CCOC(=O)c1ccc(OC(=O)CCCCCNC(=N)N)cc1` the inhibition was 2% (MMP1; enzyme activity, inhibitor; 10 µM).
For `CN(CCN1CCC(OC(=O)Nc2ccccc2-c2ccccc2)CC1)C(=O)c1ccc(CN2CCC(C(N)=O)CC2)cc1`, the inhibition was -6% (SLC5A7; ligand displacement, radioligand; 1 µM).
`COC(=O)CC[C@H](NC(=O)[C@H](CC(C)C)NC(=O)OCc1ccccc1)C(=O)N[C@@H](Cc1cnc[nH]1)C(=O)N[C@@H](CC(=O)OC)C(=O)CF` gave an inhibition of 7% (CASP9; enzyme activity, inhibitor; 0.1 µM).
For `Cn1cc(-c2cccc(N3CCc4c(sc5c4CC(C)(C)C5)C3=O)c2CO)cc(Nc2ccncn2)c1=O`, the inhibition was 9% (Hepatocyte growth factor receptor (MET, Homo sapiens, UniProt P08581); enzyme activity, inhibitor; 1 µM).
With `c1ccc(C(NCCNC(c2ccccc2)c2ccccc2)c2ccccc2)cc1` the inhibition was -10% (MMP1; enzyme activity, inhibitor; 10 µM).
With `Cn1cc(-c2cc(F)cc(N3CCn4c(cc5c4CCCC5)C3=O)c2CO)cc(Nc2ccc(N3CCN(C4COC4)CC3)cn2)c1=O` the inhibition was 4% (EEF2K; enzyme activity, inhibitor; 0.1 µM).
The inhibition of `COc1ccc(S(=O)(=O)N2CCCCC2)cc1C` is reported as under 30% (Corticotropin-releasing factor receptor 1 (CRHR1, Homo sapiens, UniProt P34998); ligand displacement, radioligand; 10 µM).
The inhibition of `CN(C)C(=O)COC(=O)Cc1ccc(OC(=O)c2ccc(NC(=N)N)cc2)cc1` is reported as 3% (MMP1; enzyme activity, inhibitor; 10 µM).
For `Cc1ncc(C)n2nc(/C=C/c3nc(N4CCCC4)cc(N4CCOCC4)n3)nc12`, the inhibition was 14% (SLC5A7; ligand displacement; 10 µM).
`COc1cc(Nc2ncc(F)c(Nc3ccc4c(n3)NC(=O)C(C)(C)O4)n2)cc(OC)c1OC` has an inhibition of 56% (TRAF2 and NCK-interacting protein kinase (TNIK, Homo sapiens, UniProt Q9UKE5); binding; 10 µM).
With `C#Cc1n[nH]c2c(-c3cn([C@@H](C)c4ccccc4)c(=O)[nH]c3=O)cc(F)cc12` the inhibition was 2.3% (EEF2K; enzyme activity, inhibitor; 0.1 µM).
`CCN(CC)CCCC[C@H](NC(=O)[C@H](CC(C)C)NC(=O)[C@H](C)NC(=O)[C@H](Cc1ccccc1)NC(=O)c1ccc(C(C)(C)C)cc1)C(=O)N[C@@H](CO)C(=O)OC` has an inhibition of 7% (C-C chemokine receptor type 1 (CCR1, Homo sapiens, UniProt P32246); ligand displacement, radioligand; 10 µM).
`COc1ccc(S(=O)(=O)N(CC(=O)NO)CC(C)C)cc1` has an inhibition of 26% (MMP1; enzyme activity, inhibitor; 1 µM).
The inhibition of `O=C(Nc1cccnn1)N1CCN([C@@H]2CCOc3cc(C(F)(F)F)ccc32)CC1` is reported as 5% (Alpha-1B adrenergic receptor (ADRA1B, Homo sapiens, UniProt P35368); cell-free assay; 20 µM).
`C#Cc1n[nH]c2c(-c3cn(C(C)c4ccccn4)c(=O)[nH]c3=O)cc(F)cc12` (stereo not shown) has an inhibition of 25.2% (TGF-beta receptor type-1 (TGFBR1, Homo sapiens, UniProt P36897); enzyme activity, inhibitor; 1 µM).
For `N=C(N)c1ccc2cc(OC(=O)c3ccc(N=C(N)N)cc3)ccc2c1`, the inhibition was 0% (CASP9; enzyme activity, inhibitor; 10 µM).
